Active and inactive are the calls of the source. The rule behind the calls is not given here.
What was measured:
[1] = Cytotoxicity against human MT4 cells after 4 days by MTT assay; type: cell-based
Method in brief: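 Mock-infected MT-4 cells were run in parallel with the antiviral assay, with various concentrations of compound for 4 days at 37 °C. Viability was read by MTT. The value is the concentration that reduces viability by 50%.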

[2] = test system: Human immunodeficiency virus 2; assay: Antiviral activity against HIV2 in human M8166 cells assessed as virus-induced cytopathogenicity after 4 days by MTT assay; type: functional, organism-based; settings: Human immunodeficiency virus 2, M8166, 96 h
Method in brief: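 M8166 cells (1 × 10⁵) were infected with HIV-2 at an MOI of 0.1 and cultured with various concentrations of compound for 4 days at 37 °C. Viability was read by MTT. The value is the concentration giving 50% protection against the viral cytopathic effect.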

[3] = test system: Human immunodeficiency virus type 1 reverse transcriptase (Human immunodeficiency virus 1), Q72547 [M184V]; assay: Activity at reverse transcriptase M184V mutant in HIV1 assessed as suppression of replication
[4] = Cytotoxicity against human M8166 cells after 4 days by MTT assay; type: cell-based
[5] = test system: Human immunodeficiency virus 1; assay: Antiviral activity against HIV1 3B in human MT4 cells assessed as virus-induced cytopathogenicity after 4 days by MTT assay; type: functional, organism-based; settings: Human immunodeficiency virus 1, 3B, MT4, 96 h
Method in brief: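 MT-4 cells (1 × 10⁵ cells/mL) were infected with HIV-1 IIIB at an MOI of 0.02 and cultured with various concentrations of compound for 4 days at 37 °C. Viable cells were counted by MTT. The value is the concentration giving 50% protection against the viral cytopathic effect.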

Row | SMILES | CC50 at 96 h [1] [µM] | EC50 [2] [µM] | Activity [3] | CC50 at 96 h [4] [µM] | EC50 [5] [µM]
1 | C#C[C@]1(CO)S[C@@H](n2cc(C)c(=O)[nH]c2=O)C[C@@H]1O | > 100 | 0.13 | Active | > 10 | 0.31
2 | Cc1cn([C@H]2C[C@H](O)[C@](CO)(N=[N+]=[N-])S2)c(=O)[nH]c1=O | 40 | 0.024 | – | > 10 | 0.02
3 | Cc1cn([C@H]2C[C@H](O)[C@@](C#N)(CO)S2)c(=O)[nH]c1=O | > 100 | 0.023 | Active | > 10 | 0.037
4 | Cc1cn([C@H]2C[C@H](O)[C@](CO)(Sc3ccccc3)S2)c(=O)[nH]c1=O | > 100 | > 100 | – | > 100 | > 100
5 | CO[C@]1(CO)S[C@@H](n2cc(C)c(=O)[nH]c2=O)C[C@@H]1O | > 100 | 1.2 | – | > 100 | > 4
6 | C=CC[C@]1(CO)S[C@@H](n2cc(C)c(=O)[nH]c2=O)C[C@@H]1O | > 100 | > 100 | – | > 100 | > 100

From ChEMBL document CHEMBL1144022, “Synthesis and anti-HIV activity of 4'-substituted 4'-thiothymidines: a new entry based on nucleophilic substitution of the 4'-acetoxy group” (J Med Chem, 2008)
